Assay results: ChEMBL document CHEMBL4251573, “Synthesis and biological evaluation of N-substituted 3-oxo-1,2,3,4-tetrahydro-quinoxaline-6-carboxylic acid derivatives as tubulin polymerization inhibitors” (Eur J Med Chem, 2018)

Tests used:
[1] = test system: HeLa; assay: Cell cycle arrest in human HeLa cells assessed as accumulation at G2/M phase at 0.15 uM after 24 hrs by propidium iodide staining-based flow cytometric method (reference value: 19.9%); type: functional
[2] = test system: HeLa; assay: Induction of apoptosis in human HeLa cells assessed as early apoptotic cells at 0.20 uM after 24 hrs by annexin V-FITC/propidium iodide staining-based flow cytometric method (reference value: 2.31%); type: functional
[3] = test system: HeLa; assay: Induction of apoptosis in human HeLa cells after 24 hrs by annexin V-FITC/propidium iodide staining-based flow cytometric method; type: functional, cell-based
[4] = test system: HeLa; assay: Cell cycle arrest in human HeLa cells assessed as accumulation at G0/G1 phase at 0.25 uM after 24 hrs by propidium iodide staining-based flow cytometric method (reference value: 62.2%); type: functional
[5] = biological target: Tubulin; assay: Inhibition of tubulin (unknown origin) polymerization after 40 mins by fluorescence assay; type: protein-complex assay, Homo sapiens
Method in brief: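 Fluorescence-based kit assay. Compounds, in duplicate, were warmed 1 min at 37 °C, then cold tubulin mix was added (2 mg/mL tubulin in 80 mM PIPES pH 6.9, 2.0 mM MgCl2, 0.5 mM EGTA, 1.0 mM GTP, 15% glycerol). Assembly was read at ex 360/em 450 nm each minute for 1 h at 37 °C; 0.1% DMSO vehicle. IC50 is the concentration halving assembly extent at 40 min, from four concentrations.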

[6] = test system: SMMC-7721; assay: Antiproliferative activity against human SMMC7721 cells after 72 hrs by MTT assay; type: functional, cell-based; details: SMMC-7721, 72 h
Method in brief: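 HeLa and SMMC-7721 cells in log phase were seeded at 4000-6000 cells/well. After 24 h, quadruplicate wells were treated with a series of concentrations for 72 h. DMSO stocks were 5 mmol/L, with final DMSO below 0.1%. MTT (10 mg/mL in PBS) was added for 4 h, medium replaced with DMSO, and OD read at 490 nm. IC50 came from at least five concentrations; mean and SD of at least three independent experiments.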

[7] = test system: HeLa; assay: Cell cycle arrest in human HeLa cells assessed as accumulation at G2/M phase at 0.10 uM after 24 hrs by propidium iodide staining-based flow cytometric method (reference value: 19.9%); type: functional
[8] = test system: HeLa; assay: Cell cycle arrest in human HeLa cells assessed as accumulation at sub G1 phase at 0.20 uM after 24 hrs by propidium iodide staining-based flow cytometric method (reference value: 7.6%); type: functional
[9] = test system: HeLa; assay: Induction of apoptosis in human HeLa cells assessed as necrotic cells at 0.15 uM after 24 hrs by annexin V-FITC/propidium iodide staining-based flow cytometric method (reference value: 0.15%); type: functional
[10] = test system: HeLa; assay: Cell cycle arrest in human HeLa cells assessed as accumulation at sub G1 phase at 0.10 uM after 24 hrs by propidium iodide staining-based flow cytometric method (reference value: 7.6%); type: functional
[11] = test system: HeLa; assay: Disruption of microtubule network in human HeLa cells after 24 hrs by Hoechst 33342 staining-based immunofluorescence microscopic method; type: cell-based
Method in brief: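 HeLa cells were plated at 4000 per well for 24 h, then exposed for 24 h to vehicle or drug (0.1-0.2 μM). Fixation was 4% paraformaldehyde, 10 min, 4 °C, then 0.1% Triton X-100, 5 min, and 1% BSA block, 1 h. Staining used anti-α-tubulin (1:100, 12 h, 4 °C), then FITC anti-mouse IgG (1:100, 30 min, 37 °C), with Hoechst 33342 for nuclei. Imaged by fluorescence microscopy.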

[12] = test system: HeLa; assay: Induction of apoptosis in human HeLa cells assessed as necrotic cells at 0.20 uM after 24 hrs by annexin V-FITC/propidium iodide staining-based flow cytometric method (reference value: 0.15%); type: functional

SMILES: COC(=O)c1ccc2c(c1)NC(=O)CN2C(=O)c1cc(OC)c(OC)c(OC)c1
- Activity [1]: 29.2%
- Activity [2]: 17.05%
- Activity [3]: Dose-dependent effect
- Activity [4]: 13.8%
- IC50 [5]: 3970 nM
- IC50 [6]: 71 nM
- Activity [7]: 21.8%
- Activity [8]: 32.9%
- Activity [9]: 3.81%
- Activity [10]: 13.1%
- Activity [11]: Dose-dependent effect
- Activity [12]: 6.36%
